Laboratory results as given in ChEMBL document CHEMBL1133671, “Synthesis and SAR of new 5-phenyl-3-ureido-1,5-benzodiazepines as cholecystokinin-B receptor antagonists” (J Med Chem, 2000).

What was measured:
[1] = target: T1, Cholecystokinin receptor type A (Rattus norvegicus, UniProt P30551); assay: In vitro inhibition of binding of [3H]pCCK-8 against Cholecystokinin type A receptor of rat pancreatic membranes; format: cell membranes, Membrane
T1 sequence (P30551 whole entry): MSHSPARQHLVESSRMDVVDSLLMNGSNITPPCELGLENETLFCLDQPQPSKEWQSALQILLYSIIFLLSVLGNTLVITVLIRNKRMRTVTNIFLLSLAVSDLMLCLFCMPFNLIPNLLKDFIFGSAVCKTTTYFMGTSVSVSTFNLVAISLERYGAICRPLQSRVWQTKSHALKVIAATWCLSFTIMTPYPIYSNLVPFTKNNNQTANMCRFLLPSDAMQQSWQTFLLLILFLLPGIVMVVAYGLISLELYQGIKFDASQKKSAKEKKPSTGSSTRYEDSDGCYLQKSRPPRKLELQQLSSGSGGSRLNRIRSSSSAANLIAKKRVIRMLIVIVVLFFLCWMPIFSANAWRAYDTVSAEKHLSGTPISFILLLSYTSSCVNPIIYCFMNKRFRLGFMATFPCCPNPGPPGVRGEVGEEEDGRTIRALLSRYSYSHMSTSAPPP
In short: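 Radioligand displacement of [3H]CCK-8S from membranes: rat pancreas for the CCK-A receptor and guinea-pig cerebral cortex for the CCK-B receptor, using slightly modified published methods. Values are means of n experiments.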

Cavia porcellus = organism: Cavia porcellus; assay: Selectivity factor between CCK-B and CCK-A receptors

Row | SMILES | Ki [1] [nM] | Ratio (Cavia porcellus)
1 | O=C(Nc1ccc(Br)cc1)NC1C(=O)N(CC23C[C@H]4C[C@@H](C2)C[C@@H](C3)C4)c2ccccc2N(c2ccccc2)C1=O (stereo partly drawn) | 3470 | 2460
2 | CC(C)(C)CCN1C(=O)C(NC(=O)Nc2cccc(C#N)c2)C(=O)N(c2ccccc2)c2ccccc21 (stereo not drawn) | 97.7 | 151
3 | CN(C)c1cccc(NC(=O)NC2C(=O)N(c3ccccc3)c3ccccc3N(C3[C@H]4C[C@@H]5C[C@@H](C[C@H]3C5)C4)C2=O)c1 (stereo partly drawn) | 141 | 60
4 | O=C(Nc1cccc(Cl)c1)NC1C(=O)N(c2ccccc2)c2ccccc2N(C2CC3CCC2C3)C1=O (stereo not drawn) | 47.9 | 28
5 | CSc1cccc(NC(=O)NC2C(=O)N(CCC34C[C@H]5C[C@@H](C3)C[C@@H](C4)C5)c3ccccc3N(c3ccccc3)C2=O)c1 (stereo partly drawn) | 251 | 4
6 | CC(=O)Nc1cccc(NC(=O)NC2C(=O)N(CC34C[C@H]5C[C@@H](C3)C[C@@H](C4)C5)c3ccccc3N(c3ccccc3)C2=O)c1 (stereo partly drawn) | 1510 | 591
7 | CN(C)c1cccc(NC(=O)NC2C(=O)N(c3ccccc3)c3ccccc3N(C3CC4CCC3C4)C2=O)c1 (stereo not drawn) | 44.7 | 40
8 | O=C(Nc1cccc(C2N=NN=N2)c1)NC1C(=O)N(c2ccccc2)c2ccccc2N(C2[C@H]3C[C@@H]4C[C@@H](C[C@H]2C4)C3)C1=O (stereo partly drawn) | 97.7 | 47
9 | CN(C)c1cccc(NC(=O)NC2C(=O)N(CCC34C[C@H]5C[C@@H](C3)C[C@@H](C4)C5)c3ccccc3N(c3ccccc3)C2=O)c1 (stereo partly drawn) | 295 | 22
10 | O=Cc1cccc(NC(=O)NC2C(=O)N(CC34C[C@H]5C[C@@H](C3)C[C@@H](C4)C5)c3ccccc3N(c3ccccc3)C2=O)c1 (stereo partly drawn) | 1120 | 1180
11 | CCOC(=O)c1cccc(NC(=O)NC2C(=O)N(CC34C[C@H]5C[C@@H](C3)C[C@@H](C4)C5)c3ccccc3N(c3ccccc3)C2=O)c1 (mixture of isomers) | 813 | 275
12 | CN(C)c1cccc(NC(=O)NC2C(=O)N(CC34C[C@H]5C[C@@H](C3)C[C@@H](C4)C5)c3ccccc3N(c3ccccc3)C2=O)c1 (mixture of isomers) | 447 | 398
13 | CC(C)Cn1nnc(-c2cccc(NC(=O)NC3C(=O)N(CCC(C)(C)C)c4ccccc4N(c4ccccc4)C3=O)c2)n1 (racemic) | 49 | 20
14 | O=C(Nc1ccccc1)NC1C(=O)N(CCC2CCCC2)c2ccccc2N(c2ccccc2F)C1=O (racemic) | 100 | 138
15 | O=C(Nc1cccc(C(=O)O)c1)NC1C(=O)N(CC23C[C@H]4C[C@@H](C2)C[C@@H](C3)C4)c2ccccc2N(c2ccccc2)C1=O (mixture of isomers) | 631 | 646
16 | CSc1cccc(NC(=O)NC2C(=O)N(CCC(C)C)c3ccccc3N(c3ccccc3F)C2=O)c1 (racemic) | 36.3 | 110
17 | O=C(Nc1cccc(Br)c1)NC1C(=O)N(CC23C[C@H]4C[C@@H](C2)C[C@@H](C3)C4)c2ccccc2N(c2ccccc2)C1=O (mixture of isomers) | 191 | –
18 | CC(C)(C)CCN1C(=O)C(NC(=O)Nc2cccc(OC(F)(F)F)c2)C(=O)N(c2ccccc2)c2ccccc21 (racemic) | 112 | 38
19 | O=C(Nc1ccccc1)NC1C(=O)N(c2ccccc2)c2ccccc2N(C2CC3CCC2C3)C1=O (racemic) | 251 | 162
20 | CSc1cccc(NC(=O)NC2C(=O)N(CCC(C)(C)C)c3ccccc3N(c3ccccc3)C2=O)c1 (racemic) | 7.41 | 15
21 | CCCCN1C(=O)C(NC(=O)Nc2ccccc2)C(=O)N(c2ccccc2)c2ccccc21 (racemic) | 550 | 89
22 | O=C(Nc1cccc([N+](=O)[O-])c1)NC1C(=O)N(CC23C[C@H]4C[C@@H](C2)C[C@@H](C3)C4)c2ccccc2N(c2ccccc2)C1=O (mixture of isomers) | 302 | 158
23 | CC(O)C(O)Nc1cccc(NC(=O)NC2C(=O)N(CC34C[C@H]5C[C@@H](C3)C[C@@H](C4)C5)c3ccccc3N(c3ccccc3)C2=O)c1 (mixture of isomers) | 631 | –
24 | O=C(Nc1cccc(C2N=NN=N2)c1)NC1C(=O)N(CCC2CCCC2)c2ccccc2N(c2ccccc2F)C1=O (racemic) | 120 | 468
25 | O=C(Nc1ccccc1)NC1C(=O)N(CCc2ccccc2)c2ccccc2N(c2ccccc2)C1=O (racemic) | 269 | 32
